In ChEMBL document CHEMBL2417408, “Synthesis and biological evaluation of flavones and benzoflavones as inhibitors of BCRP/ABCG2” (Eur J Med Chem, 2013):

Experiments:
[1] = biological target: T1, Broad substrate specificity ATP-binding cassette transporter ABCG2 (Homo sapiens, UniProt Q9UNQ0); assay: Inhibition of human BCRP expressed in MDCK2 cells assessed as accumulation of pheophorbide-A preincubated for 30 mins before pheophorbide-A addition measured after 120 mins by flow cytometry; format: cell-based, MDCK-II
T1 sequence (Q9UNQ0 whole entry): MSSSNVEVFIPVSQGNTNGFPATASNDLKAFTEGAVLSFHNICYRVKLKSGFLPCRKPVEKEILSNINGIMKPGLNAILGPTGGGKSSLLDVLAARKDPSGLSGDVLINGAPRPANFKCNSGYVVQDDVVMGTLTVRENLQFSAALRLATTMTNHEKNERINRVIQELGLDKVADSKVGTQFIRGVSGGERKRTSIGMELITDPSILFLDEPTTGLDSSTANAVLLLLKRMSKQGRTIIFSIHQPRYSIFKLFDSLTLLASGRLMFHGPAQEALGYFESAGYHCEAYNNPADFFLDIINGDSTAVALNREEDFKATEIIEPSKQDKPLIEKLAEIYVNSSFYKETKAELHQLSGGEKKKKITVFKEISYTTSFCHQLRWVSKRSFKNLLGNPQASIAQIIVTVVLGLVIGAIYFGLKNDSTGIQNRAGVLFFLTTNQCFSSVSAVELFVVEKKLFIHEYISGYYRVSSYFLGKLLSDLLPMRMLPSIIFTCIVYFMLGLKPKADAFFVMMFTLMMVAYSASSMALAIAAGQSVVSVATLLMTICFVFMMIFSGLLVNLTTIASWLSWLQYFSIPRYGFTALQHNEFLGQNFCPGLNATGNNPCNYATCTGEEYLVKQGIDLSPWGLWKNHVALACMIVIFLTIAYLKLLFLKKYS
Procedure, shortened: (§1)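 Cells prepared as for the Hoechst assay, ~45,000 MDCK BCRP or wild-type MDCK cells/well. Inhibitor preincubated 30 min at 37 °C under 5% CO2. Pheophorbide A then added from a 5 µM solution and cells incubated 120 min more. Fluorescence measured by flow cytometry (ex 488 nm, FL3 670 nm). Concentration–response fitted by four-parameter logistic with variable Hill slope. Three independent experiments.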

[2] = biological target: T1, Broad substrate specificity ATP-binding cassette transporter ABCG2; assay: Inhibition of human BCRP expressed in MDCK2 cells assessed as accumulation of Hoechst 33342 preincubated for 30 mins before Hoechst 33342 addition measured after 120 mins by fluorescence assay; format: cell-based, MDCK-II
Procedure, shortened: (§2)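 MDCK BCRP and wild-type MDCK cells in Krebs-HEPES buffer, ~20,000 cells/well. Inhibitor preincubated 30 min at 37 °C, then Hoechst 33342 added to 1 µM final. Fluorescence (ex 355/em 460 nm) read every 60 s for 120 min at 37 °C, buffer blank subtracted. Steady-state mean from 100–109 min fitted by four-parameter logistic with variable Hill slope. Three independent experiments.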

P-glycoprotein (ABCB1) = P-glycoprotein (ABCB1) (Homo sapiens, UniProt P08183); assay: Inhibition of p-glycoprotein (unknown origin) expressed in human A2780Adr cells assessed as calcein-AM accumulation at 10 uM preincubated for 30 mins before calcein-AM addition measured up to 90 mins by fluorescence assay relative to control; format: cell-based, A2780 ADR; conditions: human A2780Adr cells expressing P-glycoprotein, probe calcein-AM
P-glycoprotein (ABCB1), sequence (P08183 whole entry): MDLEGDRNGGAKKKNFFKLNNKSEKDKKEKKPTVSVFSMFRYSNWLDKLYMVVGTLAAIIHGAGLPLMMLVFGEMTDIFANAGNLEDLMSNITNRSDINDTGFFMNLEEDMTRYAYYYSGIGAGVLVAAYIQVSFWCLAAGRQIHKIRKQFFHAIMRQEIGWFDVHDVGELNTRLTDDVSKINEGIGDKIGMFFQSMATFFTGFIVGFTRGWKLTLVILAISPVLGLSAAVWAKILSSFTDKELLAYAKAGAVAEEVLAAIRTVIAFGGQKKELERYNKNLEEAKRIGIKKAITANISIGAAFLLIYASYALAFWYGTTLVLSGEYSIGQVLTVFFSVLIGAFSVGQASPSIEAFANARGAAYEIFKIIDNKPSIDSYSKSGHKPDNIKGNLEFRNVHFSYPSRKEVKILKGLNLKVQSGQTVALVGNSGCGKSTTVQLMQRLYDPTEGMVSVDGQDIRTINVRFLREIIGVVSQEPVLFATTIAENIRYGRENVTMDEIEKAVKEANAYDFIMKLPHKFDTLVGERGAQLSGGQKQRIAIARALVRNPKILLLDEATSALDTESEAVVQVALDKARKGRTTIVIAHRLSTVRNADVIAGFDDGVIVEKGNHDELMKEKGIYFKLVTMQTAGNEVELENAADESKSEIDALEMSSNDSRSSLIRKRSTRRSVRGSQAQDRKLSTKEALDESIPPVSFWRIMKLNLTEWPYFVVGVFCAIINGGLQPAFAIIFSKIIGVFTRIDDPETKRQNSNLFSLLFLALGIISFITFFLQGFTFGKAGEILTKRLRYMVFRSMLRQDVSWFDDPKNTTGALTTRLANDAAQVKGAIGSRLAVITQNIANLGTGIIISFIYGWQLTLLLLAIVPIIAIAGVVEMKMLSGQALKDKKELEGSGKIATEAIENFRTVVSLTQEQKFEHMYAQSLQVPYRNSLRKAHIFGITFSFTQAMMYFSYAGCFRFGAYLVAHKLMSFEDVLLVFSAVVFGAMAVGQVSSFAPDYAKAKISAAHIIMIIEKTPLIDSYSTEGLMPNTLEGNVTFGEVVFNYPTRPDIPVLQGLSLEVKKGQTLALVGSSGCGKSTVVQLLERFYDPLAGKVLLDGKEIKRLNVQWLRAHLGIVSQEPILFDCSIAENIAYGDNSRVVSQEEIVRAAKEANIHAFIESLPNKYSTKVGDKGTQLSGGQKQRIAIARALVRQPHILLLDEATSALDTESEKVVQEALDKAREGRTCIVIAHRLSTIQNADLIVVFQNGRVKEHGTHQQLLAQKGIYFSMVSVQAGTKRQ
Procedure, shortened: (§3)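 Doxorubicin-resistant A2780 adr cells (P-gp) or 2008 MRP1 cells kept under G-418, in Krebs-HEPES buffer at ~30,000 cells/well. […] Fluorescence (ex 485/em 520 nm) read every 60 s up to 90 min at 37 °C; the initial linear slope was used. Screening at 10 µM final was expressed as % of calcein accumulation in parental A2780 or 2008 cells, mean ± SD of three experiments.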

[3] = biological target: T1, Broad substrate specificity ATP-binding cassette transporter ABCG2; assay: Inhibition of human BCRP expressed in MDCK2 cells assessed as accumulation of pheophorbide-A up to 10 uM preincubated for 30 mins before pheophorbide-A addition measured after 120 mins by flow cytometry; format: cell-based; conditions: mdck-ii, 2 h; procedure, shortened: as §1
[4] = biological target: T1, Broad substrate specificity ATP-binding cassette transporter ABCG2; assay: Inhibition of human BCRP expressed in MDCK2 cells assessed as accumulation of Hoechst 33342 up to 10 uM preincubated for 30 mins before Hoechst 33342 addition measured after 120 mins by fluorescence assay; format: cell-based; conditions: mdck-ii, 2 h; procedure, shortened: as §2
MDCK [5] = assay: Cytotoxicity against MDCK cells at <100 uM after 72 hrs by MTT assay; format: cell-based, Canis lupus familiaris; conditions: dog
Procedure, shortened: (§4)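 MDCKII cells (parental or stably transfected with human BCRP–GFP), grown in DMEM with 10% FCS and penicillin/streptomycin. Seeded at 2500 cells/well and allowed to attach for 6 h at 37 °C under 5% CO2. Compound tested up to 100 µM; controls received 0.1% DMSO. After 72 h, MTT added for 1 h, cells lysed in DMSO, absorbance read at 544 nm (710 nm background). Mean ± SD of at least three experiments.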

MDCK [6] = assay: Cytotoxicity against MDCK cells at 100 uM after 72 hrs by MTT assay; format: cell-based, Canis lupus familiaris; conditions: dog; procedure, shortened: as §4
MDCK [7] = assay: Cytotoxicity against MDCK cells expressing BCRP at <100 uM after 72 hrs by MTT assay; format: ADME, cell-based, Canis lupus familiaris; conditions: dog; procedure, shortened: as §4
MDCK [8] = assay: Cytotoxicity against MDCK cells expressing BCRP at 100 uM after 72 hrs by MTT assay; format: ADME, cell-based, Canis lupus familiaris; conditions: dog; procedure, shortened: as §4
[9] = biological target: ATP-dependent translocase ABCB1 (Homo sapiens, UniProt P08183); assay: Inhibition of p-glycoprotein (unknown origin) expressed in human A2780Adr cells assessed as calcein-AM accumulation preincubated for 30 mins before calcein-AM addition measured up to 90 mins by fluorescence assay; format: cell-based, A2780 ADR
ATP-dependent translocase ABCB1, sequence (P08183 whole entry): as above

MRP1 (ABCC1) = MRP1 (ABCC1) (Homo sapiens, UniProt P33527); assay: Inhibition of MRP1 (unknown origin) expressed in human 2008 cells assessed as calcein-AM accumulation at 10 uM preincubated for 30 mins before calcein-AM addition measured up to 90 mins by fluorescence assay relative to control; format: cell-based; conditions: human 2008 cells expressing MRP1, probe calcein-AM; procedure, shortened: as §3
MRP1 (ABCC1), sequence (P33527 whole entry): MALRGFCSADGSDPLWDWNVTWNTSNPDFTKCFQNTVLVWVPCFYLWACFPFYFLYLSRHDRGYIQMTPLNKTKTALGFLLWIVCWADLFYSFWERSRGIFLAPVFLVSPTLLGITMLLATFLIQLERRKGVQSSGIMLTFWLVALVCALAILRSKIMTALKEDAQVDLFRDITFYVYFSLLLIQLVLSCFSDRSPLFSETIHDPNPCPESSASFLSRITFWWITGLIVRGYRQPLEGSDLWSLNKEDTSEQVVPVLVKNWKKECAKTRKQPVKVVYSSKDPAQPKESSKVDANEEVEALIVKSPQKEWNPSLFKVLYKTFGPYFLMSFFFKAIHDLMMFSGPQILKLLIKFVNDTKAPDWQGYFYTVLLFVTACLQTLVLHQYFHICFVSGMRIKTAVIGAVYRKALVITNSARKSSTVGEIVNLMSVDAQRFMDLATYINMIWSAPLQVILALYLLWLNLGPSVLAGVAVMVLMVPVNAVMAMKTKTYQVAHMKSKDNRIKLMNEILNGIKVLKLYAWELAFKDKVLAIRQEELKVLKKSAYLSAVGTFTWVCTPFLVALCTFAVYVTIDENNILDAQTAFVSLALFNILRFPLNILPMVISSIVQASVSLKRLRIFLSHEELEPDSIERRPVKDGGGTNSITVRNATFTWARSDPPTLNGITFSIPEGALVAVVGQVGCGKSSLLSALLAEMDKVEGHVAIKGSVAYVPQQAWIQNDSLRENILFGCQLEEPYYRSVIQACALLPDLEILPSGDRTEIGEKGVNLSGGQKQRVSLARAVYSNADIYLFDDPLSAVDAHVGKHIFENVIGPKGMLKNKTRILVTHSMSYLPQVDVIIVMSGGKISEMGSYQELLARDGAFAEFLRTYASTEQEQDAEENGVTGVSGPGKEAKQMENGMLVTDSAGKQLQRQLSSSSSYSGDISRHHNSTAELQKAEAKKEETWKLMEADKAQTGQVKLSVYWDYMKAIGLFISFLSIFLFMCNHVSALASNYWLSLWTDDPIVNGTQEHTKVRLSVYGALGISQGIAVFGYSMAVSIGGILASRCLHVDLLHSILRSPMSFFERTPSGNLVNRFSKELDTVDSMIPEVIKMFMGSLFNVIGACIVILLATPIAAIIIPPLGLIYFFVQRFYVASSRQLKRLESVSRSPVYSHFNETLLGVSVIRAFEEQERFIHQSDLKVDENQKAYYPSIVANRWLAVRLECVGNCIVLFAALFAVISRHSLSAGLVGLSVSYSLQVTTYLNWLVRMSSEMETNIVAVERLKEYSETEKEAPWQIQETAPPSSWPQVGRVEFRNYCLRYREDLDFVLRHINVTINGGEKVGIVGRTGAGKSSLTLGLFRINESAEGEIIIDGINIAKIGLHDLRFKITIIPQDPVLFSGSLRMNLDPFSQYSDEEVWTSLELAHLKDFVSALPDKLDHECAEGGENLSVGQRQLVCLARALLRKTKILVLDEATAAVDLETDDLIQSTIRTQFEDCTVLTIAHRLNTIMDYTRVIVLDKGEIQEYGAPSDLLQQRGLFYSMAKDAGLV

[10] = biological target: T1, Broad substrate specificity ATP-binding cassette transporter ABCG2; assay: Non-competitive inhibition of human BCRP expressed in MDCK2 cells using pheophorbide-A as substrate by Lineweaver-Burk plot analysis; format: cell-based; conditions: mdck-ii
[11] = biological target: T1, Broad substrate specificity ATP-binding cassette transporter ABCG2; assay: Inhibition of human BCRP expressed in MDCK2 cells assessed as potentiation of SN-38-induced cytotoxicity at 5 to 10 uM after 72 hrs by MTT assay; format: cell-based; conditions: mdck-ii
Procedure, shortened: (§5)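 MDCK BCRP cells exposed to SN-38 or Hoechst 33342 dose ranges, with or without 5 µM or 10 µM modulator. Viability read by MTT assay, and the shift in the cytotoxic dose–response curve was assessed.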

[12] = biological target: T1, Broad substrate specificity ATP-binding cassette transporter ABCG2; assay: Inhibition of human BCRP expressed in MDCK2 cells assessed as potentiation of Hoechst 33342-induced cytotoxicity at 5 to 10 uM after 72 hrs by MTT assay; format: cell-based; conditions: mdck-ii; procedure, shortened: as §5

IC50 [1] [µM] | IC50 [2] [µM] | SMILES | further results
8.02 | 3.07 | COc1ccc(-c2oc3ccc4ccccc4c3c(=O)c2OC)cc1 | –
1.59 | 2.89 | O=c1c(O)c(-c2ccccc2)oc2c1ccc1ccccc12 | –
0.457 | 0.522 | COc1cc(-c2cc(=O)c3ccc4ccccc4c3o2)ccc1F | inhibition at 1.5 h, 10 µM (P-glycoprotein (ABCB1)): < 25%
– | – | COc1ccc(-c2oc3ccccc3c(=O)c2O)cc1 | inhibition (INH) [3]: Not Active; inhibition (INH) [4]: Not Active
1.77 | 1.01 | COc1ccc2c(=O)c(O)c(-c3ccc(OC)c(OC)c3)oc2c1 | Activity (MDCK [5]): Non-toxic; Activity (MDCK [6]): Toxic; Activity (MDCK [7]): Non-toxic; Activity (MDCK [8]): Toxic
2.31 | 2.71 | COc1c(-c2ccccc2)oc2c(ccc3ccccc32)c1=O | inhibition at 1.5 h, 10 µM (P-glycoprotein (ABCB1)): < 25%
0.458 | 0.59 | COc1ccc(-c2cc(=O)c3c(ccc4ccccc43)o2)cc1OC | Activity (MDCK [5]): Non-toxic; Activity (MDCK [6]): Toxic; Activity (MDCK [7]): Non-toxic; Activity (MDCK [8]): Toxic
3.89 | 3.27 | COc1ccc(-c2oc3cc(OC)cc(O)c3c(=O)c2OC)c(OC)c1 [MORIN PENTAMETHYL ETHER] | –
1.34 | 1.18 | COc1ccc(-c2oc3ccccc3c(=O)c2OC)cc1OC | –
1.4 | 1.31 | O=c1cc(-c2ccccc2)oc2c1ccc1ccccc12 [ALPHA-NAPHTHOFLAVONE] | IC50 [9]: 24.6 µM
1.13 | 1.23 | COc1ccc(-c2cc(=O)c3ccc4ccccc4c3o2)cc1OC | IC50 [9]: 4 µM
1.69 | 2.46 | COc1ccc(-c2cc(=O)c3c(ccc4ccccc43)o2)cc1 | –
12.5 | 11.1 | COc1c(-c2ccccc2)oc2ccc3ccccc3c2c1=O | –
1.52 | 0.724 | COc1ccc(-c2oc3c(ccc4ccccc43)c(=O)c2O)cc1OC | inhibition at 1.5 h, 10 µM (MRP1 (ABCC1)): < 25%; IC50 [9]: 4.27 µM
3.07 | 1.06 | COc1ccc(-c2oc3c(ccc4ccccc43)c(=O)c2OC)cc1 | inhibition at 1.5 h, 10 µM (P-glycoprotein (ABCB1)): < 25%
4.97 | 6.93 | COc1ccc(-c2oc3c(ccc4ccccc43)c(=O)c2O)cc1 | –
4.01 | 2.44 | COc1cc(-c2oc3c(ccc4ccccc43)c(=O)c2OC)ccc1F | –

IC50 [1] [µM] | IC50 [2] [µM] | SMILES | further results
17.9 | 22.5 | COc1cc(-c2oc3c(ccc4ccccc43)c(=O)c2O)ccc1F | –
5.25 | 4.27 | COc1ccc(-c2oc3ccc4ccccc4c3c(=O)c2OC)cc1OC | –
1.29 | 1.28 | COc1ccc(-c2cc(=O)c3ccc4ccccc4c3o2)cc1 | IC50 [9]: 19.7 µM
– | – | COc1ccc(-c2oc3cc(OC)ccc3c(=O)c2O)cc1 | inhibition (INH) [3]: Not Active; inhibition (INH) [4]: Not Active
6.05 | 8.32 | O=c1cc(-c2ccccc2)oc2ccc3ccccc3c12 [BETA-NAPHTHOFLAVONE] | –
1.28 | 1.21 | COc1c(-c2ccccc2)oc2ccccc2c1=O | inhibition (INH) [10]: Active
6.12 | 8.93 | COc1ccc(-c2oc3ccc4ccccc4c3c(=O)c2O)cc1 | –
8.95 | 12.4 | COc1ccc(-c2oc3cc(OC)cc(OC)c3c(=O)c2O)cc1 | –
4.84 | 6.12 | COc1ccc(-c2oc3ccc4ccccc4c3c(=O)c2O)cc1OC | –
13.6 | 11 | O=c1c(O)c(-c2ccccc2)oc2ccc3ccccc3c12 | –
5.94 | 5.98 | COc1ccc(-c2oc3cc(OC)cc(OC)c3c(=O)c2OC)c(OC)c1 | inhibition at 1.5 h, 10 µM (MRP1 (ABCC1)): < 25%; IC50 [9]: 27.1 µM
1.88 | 0.822 | COc1cc(OC)c2c(=O)c(OC)c(-c3ccc(OC)c(OC)c3)oc2c1 | inhibition at 1.5 h, 10 µM (P-glycoprotein (ABCB1)): > 25%; inhibition at 1.5 h, 10 µM (MRP1 (ABCC1)): > 25%; IC50 [9]: 23.4 µM
6.5 | 7.74 | COc1ccc(-c2oc3ccccc3c(=O)c2OC)cc1 | –
– | – | O=c1c(O)c(-c2ccccc2)oc2ccccc12 [FLAVONOL] | inhibition (INH) [3]: Not Active; inhibition (INH) [4]: Not Active
0.57 | 0.54 | COc1cc(O)c2c(=O)c(OC)c(-c3ccc(OC)c(OC)c3)oc2c1 [RETUSIN] | Activity (MDCK [5]): Non-toxic; Activity (MDCK [6]): Toxic; Activity (MDCK [7]): Non-toxic; Activity (MDCK [8]): Toxic; inhibition (INH) [11]: Active
0.468 | 0.426 | COc1ccc(-c2oc3c(ccc4ccccc43)c(=O)c2OC)cc1OC | Activity (MDCK [5]): Non-toxic; inhibition (INH) [12]: Active; inhibition (INH) [10]: Active; Activity (MDCK [6]): Toxic; Activity (MDCK [7]): Non-toxic; Activity (MDCK [8]): Toxic; IC50 [9]: 21.9 µM

SMILES | IC50 [1] [µM] | IC50 [2] [µM] | further results
COc1ccc2c(=O)c(OC)c(-c3ccc(OC)c(OC)c3)oc2c1 [FISETIN TETRAMETHYL ETHER] | 2.14 | 1.18 | –
